Converted amounts (≈) assume the structure as drawn.
Tests used:
Vero = experiment: Cytotoxicity against African green monkey Vero cells after 72 hrs by MTT assay; format: cell-based, Chlorocebus sabaeus
How it was run: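 Vero (ATCC CCL-81) cells in Eagle's MEM with 10% FBS and penicillin-streptomycin, in 96-well plates. Serial dilutions from 0.78 to 200 μg/mL. Tunicamycin, colistin or tobramycin as controls on each plate. Viability by MTT, giving IC50.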

Acinetobacter baumannii [1] = experiment: Growth inhibition of Acinetobacter baumannii ATCC 19606 after 48 hrs by resazurin dye based microdilution method; format: functional
How it was run: (§1)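 A. baumannii ATCC 19606 grown in tryptic soy broth, 37 °C with shaking, to mid-log (OD 0.5). Cultures treated with serial dilutions of inhibitor (DMSO stock 1 mg/100 μL), 48 h at 37 °C. Resazurin then added, 1 h at 37 °C with shaking. MIC is the lowest concentration staying blue; MBC is blue retained over 4 h, with CFU plating if needed (99.9% kill).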

Acinetobacter baumannii [2] = experiment: Bactericidal activity against multidrug-resistant Acinetobacter baumannii ATCC BAA 18002 after 48 hrs by resazurin dye based broth microdilution method; format: functional; details: for MBC: read-out: MBC99.9
How it was run: (§2)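 Broth microdilution in tryptic soy broth. Mid-log cultures (OD600 0.5) treated with serial dilutions from a DMSO stock (1 mg per 100 μL) for 48 h at 37 °C. Resazurin (stock 0.02%) then added for 1 h at 37 °C. MIC is the lowest concentration staying blue; MBC is blue retained over 4 h (99.9% kill), with CFU plating when needed.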

Acinetobacter baumannii [3] = experiment: Bactericidal activity against Acinetobacter baumannii ATCC 19606 after 48 hrs by resazurin dye based microdilution method; format: functional; details: for MBC: ATCC 19606 = CIP 70.34 = JCM 6841, 48 h, read-out: MBC99.9; how it was run: as §1
Acinetobacter baumannii [4] = experiment: Growth inhibition of multidrug-resistant Acinetobacter baumannii ATCC BAA 18002 after 48 hrs by resazurin dye based broth microdilution method; format: functional; how it was run: as §2
Acinetobacter baumannii [5] = experiment: Potentiation of doxycycline-induced antimicrobial activity against Acinetobacter baumannii ATCC 19606 at 0.78 ug/ml in presence of 0.025 ug/ml doxycycline by microdilution broth checkerboard method; format: functional, ATCC 19606 = CIP 70.34 = JCM 6841
How it was run: (§3)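 A. baumannii ATCC 19606 in a broth microdilution checkerboard with doxycycline, 96 concentration combinations. ΣFIC = C_A/MIC_A + C_B/MIC_B, taken for wells at the growth/no-growth interface; ΣFIC <0.5 counts as synergy.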

Acinetobacter baumannii [6] = experiment: Potentiation of doxycycline-induced antimicrobial activity against Acinetobacter baumannii ATCC 19606 at 1.56 ug/ml in presence of 0.05 ug/ml doxycycline by microdilution broth checkerboard method; format: functional, ATCC 19606 = CIP 70.34 = JCM 6841; how it was run: as §3
[7] = Half life in Sprague-Dawley rat liver microsomes at 500 ng/ml by LC/MS analysis; format: ADME, microsome
How it was run: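 Pooled Sprague-Dawley rat liver microsomes at 1 mg/mL protein in 100 mM phosphate, pH 7.4. Compound at 500 ng/mL final; verapamil as positive control. Pre-equilibrated 5 min at 37 °C, then 1 mM NADPH added. Triplicate samples at 0, 5, 10, 20, 30, 45 and 60 min, quenched in 4 volumes of cold methanol, analysed by LC-MS.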

[8] = Solubility of the compound in water at 10 mg after 24 hrs by HPLC based shake flask method; format: physicochemical
Klebsiella pneumoniae [9] = experiment: Growth inhibition of Klebsiella pneumoniae ATCC 8047 after 48 hrs by resazurin dye based microdilution method; format: functional; details: ATCC 8047, 48 h; how it was run: as §2
Klebsiella pneumoniae [10] = experiment: Bactericidal activity against Klebsiella pneumoniae ATCC 8047 after 48 hrs by resazurin dye based microdilution method; format: functional; details: ATCC 8047, 48 h, read-out: MBC99.9; how it was run: as §2
Escherichia coli [11] = experiment: Growth inhibition of Escherichia coli ATCC 10798 after 48 hrs by resazurin dye based microdilution method; format: functional; details: ATCC 10798, 48 h; how it was run: as §2
Escherichia coli [12] = experiment: Bactericidal activity against Escherichia coli ATCC 10798 after 48 hrs by resazurin dye based microdilution method; format: functional; details: ATCC 10798, 48 h, read-out: MBC99.9; how it was run: as §2
Pseudomonas aeruginosa [13] = experiment: Growth inhibition of Pseudomonas aeruginosa ATCC 27853 after 48 hrs by resazurin dye based microdilution method; format: functional; details: ATCC 27853, 48 h; how it was run: as §2
Pseudomonas aeruginosa [14] = experiment: Bactericidal activity against Pseudomonas aeruginosa ATCC 27853 after 48 hrs by resazurin dye based microdilution method; format: functional; details: ATCC 27853, 48 h, read-out: MBC99.9; how it was run: as §2
Staphylococcus aureus [15] = experiment: Growth inhibition of Staphylococcus aureus ATCC 25923 after 48 hrs by resazurin dye based microdilution method; format: functional; details: ATCC 25923, 48 h; how it was run: as §2
Staphylococcus aureus [16] = experiment: Bactericidal activity against Staphylococcus aureus ATCC 25923 after 48 hrs by resazurin dye based microdilution method; format: functional; details: ATCC 25923, 48 h, read-out: MBC99.9; how it was run: as §2
Acinetobacter baumannii [17] = experiment: Synergistic antibacterial activity against Acinetobacter baumannii ATCC 19606 infected in C57BL/6 mouse assessed as increase in survival rate at compound to doxycycline ratio of 35:1 administered ip as single dose measured for 5 days; format: functional; details: ATCC 19606 = CIP 70.34 = JCM 6841, ip, 120 h
How it was run: (§4)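 C57BL/6 mice (n = 5 per group; 4 untreated controls) infected intraperitoneally with A. baumannii ATCC19606 grown at 37 °C and collected by centrifugation, at a dose giving 75% death. Single intraperitoneal dose (2 to 60 mg/kg) given 1 h after infection. Mice monitored for 5 days, with death as the end point; survival rate recorded.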

Acinetobacter baumannii [18] = experiment: Antibacterial activity against Acinetobacter baumannii ATCC 19606 infected in C57BL/6 mouse assessed as survival rate at 6 mg/kg, ip administered as single dose measured for 5 days (reference value: <20%); format: functional; details: ATCC 19606 = CIP 70.34 = JCM 6841, ip, 120 h; how it was run: as §4
[19] = ATCC 19606 = CIP 70.34 = JCM 6841, 48 h
[20] = Chlorocebus sabaeus, Vero, 72 h, read-out: IC50
[21] = ATCC 19606 = CIP 70.34 = JCM 6841

## COLISTIN [listing 1 of 2 here]
Vero; vero
  IC50: > 200 µg/mL

## C=C[C@]1(C)C[C@@H](OC(=O)CSC(C)(C)CNC(=O)[C@H](N)C(C)C)[C@]2(C)[C@H](C)CC[C@]3(CCC(=O)[C@H]32)[C@@H](C)[C@@H]1O [VALNEMULIN]
Acinetobacter baumannii [1]; [19]
  MIC: 3.13 µg/mL (≈ 5.54 µM)
Acinetobacter baumannii [2]
  MBC: 25 µg/mL (≈ 44.3 µM)
Acinetobacter baumannii [3]
  MBC: 12.5 µg/mL (≈ 22.1 µM)
Acinetobacter baumannii [4]; ATCC BAA 18002, 48 h
  MIC: 6.25 µg/mL (≈ 11.1 µM)
Acinetobacter baumannii [5]
  fractional inhibitory concentration index (FICI): 0.375
Acinetobacter baumannii [6]
  fractional inhibitory concentration index (FICI): 0.375
[7]
  t1/2: 34.8 s
Vero; [20]
  IC50: 14.9 µg/mL (≈ 26.4 µM)
[8]
  solubility: Soluble

## C=C[C@]1(C)C[C@@H](OC(=O)CSC(C)(C)CNC(=O)[C@H](NCCN)C(C)C)[C@]2(C)[C@H](C)CC[C@]3(CC[C@@H](O)[C@H]32)[C@@H](C)[C@@H]1O
Acinetobacter baumannii [2]
  MBC: > 12.5 µg/mL
Acinetobacter baumannii [4]; ATCC BAA 18002, 48 h
  MIC: 3.15 µg/mL (≈ 5.16 µM)

## C[C@H]1c2cccc(O)c2C(=O)C2=C(O)[C@]3(O)C(=O)C(C(N)=O)=C(O)[C@@H](N(C)C)[C@@H]3[C@@H](O)[C@@H]21.O [DOXYCYCLINE]
Acinetobacter baumannii [1]; [19]
  MIC: 0.3 µg/mL
Acinetobacter baumannii [3]
  MBC: 0.4 µg/mL
Acinetobacter baumannii [4]; ATCC BAA 18002, 48 h
  MIC: > 25 µg/mL
Klebsiella pneumoniae [9]
  MIC: 0.25 µg/mL
Klebsiella pneumoniae [10]
  MBC: 0.78 µg/mL
Escherichia coli [11]
  MIC: 3.13 µg/mL
Escherichia coli [12]
  MBC: 6.25 µg/mL
Pseudomonas aeruginosa [13]
  MIC: 12.5 µg/mL
Pseudomonas aeruginosa [14]
  MBC: 25 µg/mL
Staphylococcus aureus [15]
  MIC: 3.13 µg/mL
Staphylococcus aureus [16]
  MBC: 12.5 µg/mL
Acinetobacter baumannii [17]
  ED50: < 2 mg/kg

## CCCCCCCCCCCCC/C=C/C(=O)N[C@H]1[C@H](O[C@H]2O[C@H](CO)[C@@H](O)[C@H](O)[C@H]2NC(C)=O)O[C@H](CC(O)[C@H]2O[C@@H](n3ccc(=O)[nH]c3=O)[C@H](O)[C@@H]2O)[C@H](O)[C@@H]1O (stereo partly drawn)
Vero; [20]
  IC50: 0.2 µg/mL (≈ 0.237 µM)

## C=C[C@]1(C)C[C@@H](OC(=O)CSC(C)(C)CNC(=O)[C@H](NC(=O)CN)C(C)C)[C@]2(C)[C@H](C)CC[C@]3(CC[C@@H](O)[C@H]32)[C@@H](C)[C@@H]1O
Acinetobacter baumannii [1]; [19]
  MIC: 3.13 µg/mL (≈ 5.02 µM)
Acinetobacter baumannii [2]
  MBC: > 12.5 µg/mL
Acinetobacter baumannii [4]; ATCC BAA 18002, 48 h
  MIC: 3.13 µg/mL (≈ 5.02 µM)

## COLISTIN [listing 2 of 2 here]
Acinetobacter baumannii [1]; [21]
  MIC: 3.13 µg/mL
Acinetobacter baumannii [2]
  MBC99.9: 25 µg/mL
Acinetobacter baumannii [3]; [21]
  MBC99.9: 6.25 µg/mL
Acinetobacter baumannii [4]
  MIC: > 12.5 µg/mL

## NC[C@H]1O[C@H](O[C@H]2[C@H](O)[C@@H](O[C@H]3O[C@H](CO)[C@@H](O)[C@H](N)[C@H]3O)[C@H](N)C[C@@H]2N)[C@H](N)C[C@@H]1O [TOBRAMYCIN]
Acinetobacter baumannii [1]; [19]
  MIC: 6.25 µg/mL (≈ 13.4 µM)
Acinetobacter baumannii [2]
  MBC: > 25 µg/mL
Acinetobacter baumannii [3]
  MBC: 12.5 µg/mL (≈ 26.7 µM)
Acinetobacter baumannii [4]; ATCC BAA 18002, 48 h
  MIC: > 25 µg/mL
Vero; [20]
  IC50: > 200 µg/mL
Acinetobacter baumannii [18]
  survival at 6 mg/kg: 100%

Source: ChEMBL document CHEMBL4177542, “A New Combination of a Pleuromutilin Derivative and Doxycycline for Treatment of Multidrug-Resistant Acinetobacter baumannii” (J Med Chem, 2017)
